Experimental data pooled from the literature.
Lines come from different studies, so protocols differ.
Observed: cell growth or viability

| Compound | cell line | test | conditions | IC50 [µM] |
| --- | --- | --- | --- | --- |
| COc1cccc2c1cc1c3c(cc4c(c32)OCO4)C(=O)N1C | MOLT-3 | XTT | 75 h | 50.3 |
| CS(=O)(=O)CCNCc1ccc(-c2ccc3ncnc(Nc4ccc(OCc5cccc(F)c5)c(Cl)c4)c3c2)o1 | HCC1419 | ATP luminescence | – | 0.0544 |
| CC(C)c1cccc(C(C)C)c1N=C1C(=O)N(Cc2ccccc2)c2ccccc21 | L02 | MTT | 48 h | 59 |
| O=C(NO)c1ccc(Cn2cnc3c(Nc4ccc(F)c(Cl)c4)ncnc32)cc1 | NALM-6 | MTT | 72 h | 2.02 |
| Cc1cccc(N=C2C(=O)N(Cc3cccc(Cl)c3)c3ccccc32)c1 | L02 | MTT | 48 h | 25.8 |
| CN(C)C(=O)c1cc2cnc(Nc3ccc(-c4ccc5c(=O)cc(N6CCOCC6)oc5c4)cc3)nc2n1C1CCCC1 | Hs68 | ATP luminescence | 72 h | 1.15 |
| O=C1Nc2ccccc2C1=Nc1ccc(Cl)cc1 | L02 | MTT | 48 h | 28.4 |
| COc1c(Cl)cccc1Nc1c(-c2ccncc2OC[C@@H]2COCCO2)[nH]c2c1C(=O)NCC2 | HCC1419 | ATP luminescence | – | 0.0064 |
| COc1cc(N=C2C(=O)Nc3ccccc32)cc(OC)c1 | L02 | MTT | 48 h | > 100 |
| CC1=CC(=O)C(C(C)C)=CC1=O | PANC-1 | SRB | 48 h | 8.9 |
| C(=N\Nc1cc(N/N=C/c2ccc3ccccc3n2)ncn1)/c1ccc2ccccc2n1 | L02 | MTT | 48 h | > 100 |
| C=CCN1C(=O)C(=Nc2cccc(C)c2)c2ccccc21 | L02 | MTT | 48 h | 14.1 |
| C=C1C[C@@]23CC[C@H]4[C@@](C)(CCC[C@@]4(C)C(=O)O)[C@@H]2CC[C@@H]1C3 | MOLT-3 | XTT | 75 h | 116 |
| CC1=CC(=O)c2ccccc2C1=O | MOLT-3 | XTT | – | 10.3 |
| Nc1ccccc1NC(=O)c1ccc(Cn2cnc3c(Nc4ccc(Br)cc4F)ncnc32)cc1 | NALM-6 | MTT | 72 h | 1.54 |
| CC(C)c1cccc(C(C)C)c1N=C1C(=O)N(Cc2cccc(Cl)c2)c2ccccc21 | L02 | MTT | 48 h | 72.5 |
| C(=N\Nc1cc(N/N=C/c2ccc3ccccc3n2)nc(-c2ccccc2)n1)/c1ccc2ccccc2n1 | L02 | MTT | 48 h | > 100 |
| Cc1ncsc1-c1ccc([C@H](C)NC(=O)[C@@H]2C[C@@H](O)CN2C(=O)[C@@H](NC(=O)CN2CCN(c3cc(-c4ccccc4O)nnc3N)CC2)C(C)(C)C)cc1 | NCI-H1944 | ATP luminescence | 7 days | 0.215 |
| O=C(NO)c1ccc(Cn2cnc3c(Nc4ccc(Cl)cc4)ncnc32)cc1 | NALM-6 | MTT | 72 h | 0.41 |
| CC(C)(C)c1cnc(CSc2cnc(NC(=O)C3CCN(C(=O)CCCCCCCN4Cc5cc6c(cc5C4)C(=O)N(C4CCC(=O)NC4=O)C6=O)CC3)s2)o1 (stereo not drawn) | REH | MTT | – | 0.0066 |
| O=C1C(=Nc2ccccc2I)c2ccccc2N1Cc1cccc(Cl)c1 | L02 | MTT | 48 h | 19.1 |
| O=C(NO)c1ccc(Cn2cnc3c(Nc4cccc([N+](=O)[O-])c4)ncnc32)cc1 | NALM-6 | MTT | 72 h | 1.9 |
| CN1C(=O)C(=O)c2cc3c(c4c2c1cc1ccccc14)OCO3 | MOLT-3 | XTT | 75 h | 20.4 |
| COC[C@H](NC(=O)c1ccn(S(C)(=O)=O)c1)C(=O)Nc1nc(-c2cccc(N3C[C@@H](C)O[C@@H](C)C3)n2)cs1 | NCI-H1944 | ATP luminescence | 7 days | 0.0451 |
